These results are taken from ChEMBL document CHEMBL4680069, “Itaconate is a covalent inhibitor of the Mycobacterium tuberculosis isocitrate lyase” (RSC Med Chem, 2021).

A short description of assay [1]: Covalent inhibition of wild type N-terminal polyhis-tagged TEV protease cleavage site fused Mycobacterium tuberculosis ICL1 expressed in Escherichia coli BL21 (DE3) using DL-isocitrate as substrate measured after 1 hr by UV-Vis spectrophotometric analysis. In outline:
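Recombinant ICL1 at 20 nM with 1 mM DL-isocitrate and 1 mM MgCl2 in 50 mM Tris pH 7.5. Includes 10 mM phenylhydrazine-HCl to trap product. Inhibitor tested at varying concentrations to give IC50. Four separate measurements; errors are standard deviations.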

The test system of assay [2] is Mycobacterium tuberculosis. Description: Binding affinity to wild type N-terminal polyhis-tagged TEV protease cleavage site fused Mycobacterium tuberculosis ICL1 expressed in Escherichia coli BL21 (DE3) assessed as compound-protein covalent adduct formation by measuring molecular mass at 1 mM after 12 hrs in presence of MgCl2 by LC-MS analysis.
Assay [3] relates to Mycobacterium tuberculosis. Kind of assay: Binding affinity to recombinant Mycobacterium tuberculosis CDC1551 ICL2 (Cys215-Arg233) expressed in Escherichia coli BL21 (DE3) LOBSTR assessed as covalent adduct formation at 1 mM incubated overnight in presence of Mg2+ followed by trypsin protease digestion by tandem mass spectrometry analysis. The note with it: time 12.0 hrs.
Assay [4] has as its system Mycobacterium tuberculosis. Description: Binding affinity to wild type N-terminal polyhis-tagged TEV protease cleavage site fused Mycobacterium tuberculosis ICL1 expressed in Escherichia coli BL21 (DE3) assessed as compound-protein covalent adduct formation at 1 mM in absence of Mg2+ by LC-MS analysis.
Assay [5] concerns Mycobacterium tuberculosis. Description: Binding affinity to wild type N-terminal polyhis-tagged TEV protease cleavage site fused Mycobacterium tuberculosis ICL1 expressed in Escherichia coli BL21 (DE3) assessed as covalent adduct formation at 1 mM measured after 5 hrs in presence of Mg2+ by LC-MS/MS analysis relative to control.
Assay [6] can be described thus: Binding affinity to wild type N-terminal polyhis-tagged TEV protease cleavage site fused Mycobacterium tuberculosis ICL1 expressed in Escherichia coli BL21 (DE3) in presence of MgCl2 by NMR binding analysis.
Assay [7] concerns Mycobacterium tuberculosis. Description: Binding affinity to wild type N-terminal polyhis-tagged TEV protease cleavage site fused Mycobacterium tuberculosis ICL1 expressed in Escherichia coli BL21 (DE3) assessed as covalent adduct formation in presence of glyoxylate by NMR binding analysis.
Assay [8] can be described thus: Binding affinity to wild type N-terminal polyhis-tagged TEV protease cleavage site fused Mycobacterium tuberculosis ICL1 expressed in Escherichia coli BL21 (DE3) in presence of glyoxylate by NMR binding analysis.
Assay [9] in a line: Binding affinity to wild type N-terminal polyhis-tagged TEV protease cleavage site fused Mycobacterium tuberculosis ICL1 expressed in Escherichia coli BL21 (DE3) in absence of Mg2+ by NMR binding analysis.
In assay [10] the test system is Mycobacterium tuberculosis. Description: Binding affinity to wild type N-terminal polyhis-tagged TEV protease cleavage site fused Mycobacterium tuberculosis ICL1 expressed in Escherichia coli BL21 (DE3) assessed as covalent adduct formation at 1 mM measured after 75 mins in presence of Mg2+ by LC-MS/MS analysis relative to control.
The test system of assay [11] is Mycobacterium tuberculosis. Kind of assay: Binding affinity to wild type N-terminal polyhis-tagged TEV protease cleavage site fused Mycobacterium tuberculosis ICL1 (Ala170-Lys197) expressed in Escherichia coli BL21 (DE3) assessed as covalent adduct formation at 1 mM incubated overnight in presence of Mg2+ followed by trypsin protease digestion by tandem mass spectrometry analysis. The note with it: time 12.0 hrs.

In assay [12] the test system is Mycobacterium tuberculosis. Kind of assay: Binding affinity to wild type N-terminal polyhis-tagged TEV protease cleavage site fused Mycobacterium tuberculosis ICL1 expressed in Escherichia coli BL21 (DE3) assessed as covalent adduct formation at 1 mM measured after 1 min in presence of Mg2+ and glyoxylate by LC-MS/MS analysis relative to control.
Assay [13] can be described thus: Binding affinity to wild type N-terminal polyhis-tagged TEV protease cleavage site fused Mycobacterium tuberculosis ICL1 expressed in Escherichia coli BL21 (DE3) in presence of Mg2+ and glyoxylate by NMR binding analysis.

The source made the active and inactive calls. No cut-off for these calls is given here.

As to `C=C(CC(=O)OC)C(=O)OC`, the IC50 (usually the concentration that gives 50% inhibition) in assay [1] was more than 10000 µM.

`C=C(CC(=O)O)C(=O)O` [ITACONATE]: the result in [2], in assay [3] and in assay [11] was Active. In addition, the outcome in assay [4] and in assay [7] was inactive. In addition, the Activity was 100% in assay [5], 50% in assay [10] and 100% in [12]. In addition, the dissociation constant (Kd) (in general, the constant that tells how readily two partners part at equilibrium) in assay [6] was 112 µM; in assay [8], more than 500 µM; in [9], more than 500 µM; in [13], 123 µM. This compound also displayed a half-inhibitory concentration (IC50) in [1] of 420 µM.

In turn, `C/C=C(\CC(=O)O)C(=O)O` showed a 50% inhibitory concentration (IC50) in [1] of 3100 µM.

As to `O=C(O)/C=C(\CC(=O)O)C(=O)O` [ACONITIC ACID], half-maximal inhibition in assay [1] (IC50) was put at 5020 µM.

As for `O=C(O)/C=C(/CC(=O)O)C(=O)O`, in assay [1], the IC50 worked out at 5200 µM.

In the case of `O=C(O)C/C(=C\c1ccccc1)C(=O)O`, the IC50 in assay [1] stood at 2600 µM.

As for `C/C=C(\CC(=O)OC)C(=O)OC`, the IC50 in [1] was more than 10000 µM.
